SMILES strings stand for the structures. Activity calls are given as the source filed them. The calls are words filed in the database; no cut-off is given here.

Data set [1] concerns SW-620. As to the kind of experiment: Cytostatic activity against human SW620 cells at 1 to 10 uM after 72 hrs by MTT assay. The format is functional, cell-based. An outline of the steps: (§1)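 Monolayers in DMEM with 10% FBS, 2 mM L-glutamine, penicillin and streptomycin (37 °C, 5% CO2) were seeded at 3000–6000 cells/well on day 0. Five 10-fold dilutions (0.01–100 µM) were added, followed by 72-h incubation and MTT read-out. Absorbances were converted to percentage growth by the NIH formulae. Each point was run in quadruplicate in three experiments; ANOVA with Tukey test.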

Data set [2] relates to MIA PaCa-2. As to the kind of experiment: Cytostatic activity against human MIAPaCa2 cells at 1 to 10 uM after 72 hrs by MTT assay. Type of data set: functional, cell-based. The essentials: as §1
Data set [3] deals with SK-BR-3. Description: Cytostatic activity against human SKBR3 cells at 1 to 10 uM after 72 hrs by MTT assay. Type of data set: functional, cell-based. The essentials: as §1
(In general: Tetrazolium assays rely on reduction of a dye to a coloured formazan, in cell work by metabolically active cells.)

Data set [4] concerns HEp-2. As to the kind of experiment: Cytostatic activity against human Hep2 cells at 1 to 10 uM after 72 hrs by MTT assay. The format is functional, cell-based. An outline of the steps: as §1
Data set [5] has as its system MCF7. As to the kind of experiment: Cytostatic activity against human MCF7 cells at 1 to 10 uM after 72 hrs by MTT assay. Type of data set: functional, cell-based. The essentials:
as §1

For data set [6], the system named is HeLa. Description: Cytostatic activity against human HeLa cells at 1 to 10 uM after 72 hrs by MTT assay. The format is functional, cell-based. An outline of the steps:
as §1

In data set [7] the test system is Nucleic Acid. As to the kind of experiment: Binding affinity to calf thymus DNA assessed as change in melting temperature at compound to polynucleotide ratio of 0.5 by UV-VIS spectroscopic analysis. Type of data set: nucleic-acid assay. To be noted: Bos taurus. The essentials:
(§2)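 ct-DNA alone or with compound at set r = [compound]/[polynucleotide], in cacodylate buffer pH 7.0, I = 0.05 mol dm^-3. Absorbance at 260 nm followed against temperature, ligand absorbance subtracted, curves normalized. Tm is the transition midpoint, from the first-derivative maximum or by tangent method. ΔTm = Tm(complex) − Tm(free DNA), mean of ≥2 runs, error ±0.5 °C.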

The test system of data set [8] is Nucleic Acid. As to the kind of experiment: Binding affinity to calf thymus DNA assessed as change in melting temperature at compound to polynucleotide ratio of 0.3 by UV-VIS spectroscopic analysis. The format is nucleic-acid assay. Conditions: Bos taurus. An outline of the steps:
as §2

In data set [9] the test system is Nucleic Acid. Description: Binding affinity to calf thymus DNA assessed as change in melting temperature at compound to polynucleotide ratio of 0.2 by UV-VIS spectroscopic analysis. To be noted: Bos taurus. Type of data set: nucleic-acid assay. The essentials:
as §2

Data set [10] deals with Nucleic Acid. As to the kind of experiment: Binding affinity to calf thymus DNA assessed as change in melting temperature at compound to polynucleotide ratio of 0.1 by UV-VIS spectroscopic analysis. The format is nucleic-acid assay. Conditions: Bos taurus. The essentials: as §2
Data set [11] deals with Nucleic Acid. As to the kind of experiment: Binding affinity to calf thymus DNA assessed as hypochromic changes at 330 nm wavelength by UV-Vis spectrophotometric titrations. Conditions: Bos taurus. The format is nucleic-acid assay. An outline of the steps: (§3)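 UV/Vis titration: aliquots of ct-DNA (concentration as phosphate) added to compound solution in sodium cacodylate buffer pH 7.0, I = 0.05 mol dm^-3, 1 cm quartz cuvettes. Hypochromism followed at band maxima. Compound absorbance linear up to 2.0 × 10^-5 mol dm^-3. Binding data fitted by the Scatchard equation.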

Data set [12] has as its system Nucleic Acid. Description: Binding affinity to calf thymus DNA assessed as hypochromic changes at 343 nm wavelength by UV-Vis spectrophotometric titrations. The format is nucleic-acid assay. To be noted: Bos taurus. An outline of the steps:
as §3

Data set [13] relates to Nucleic Acid. Description: Binding affinity to calf thymus DNA assessed as appearance of weak, negative induced CD band at > 300 nm wavelength by circular dichroism spectroscopy. Conditions: Bos taurus. The format is nucleic-acid assay. An outline of the steps:
(§4)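 CD spectra of ct-DNA (1.0 × 10^-5 mol dm^-3, as phosphate) titrated with compound at 25 °C. Sodium cacodylate buffer pH 7.0, I = 0.05 mol dm^-3, 1 cm quartz cuvette. DNA band (~274–275 nm) and induced bands above 300 nm followed versus r = [compound]/[ct-DNA].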
On the technique in general: Circular dichroism is the unequal absorption of left and right circularly polarised light.

Data set [14] deals with Nucleic Acid. As to the kind of experiment: Binding affinity to calf thymus DNA assessed as UV/Vis spectral change at compound to DNA ratio of 0.24 by UV/Vis titrations. Conditions: Bos taurus.
Data set [15] deals with WI-38. As to the kind of experiment: Antiproliferative activity against human WI38 cells after 72 hrs by MTT assay. To be noted: Homo sapiens, WI-38, 72 h. Type of data set: cell-based. An outline of the steps: (§5)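 Monolayer cells in DMEM with 10% FBS, 2 mM L-glutamine, penicillin and streptomycin at 37 °C, 5% CO2. Seeded at 3000-6000 cells/well by doubling time on day 0. Five 10-fold dilutions (0.01–100 µM) were added and incubated 72 h. MTT read-out, converted to percentage growth. IC50 by linear regression between bracketing concentrations. Quadruplicate points, three independent experiments, ANOVA/Tukey p<0.05.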

Data set [16] concerns MIA PaCa-2. As to the kind of experiment: Antiproliferative activity against human MIAPaCa2 cells after 72 hrs by MTT assay. The format is functional, cell-based. To be noted: Homo sapiens, MIA PaCa-2, 72 h. The essentials: as §5
Data set [17] relates to SW-620. As to the kind of experiment: Antiproliferative activity against human SW620 cells after 72 hrs by MTT assay. The format is functional, cell-based. To be noted: Homo sapiens, SW-620, 72 h. An outline of the steps: as §5
The test system of data set [18] is HEp-2. As to the kind of experiment: Antiproliferative activity against human Hep2 cells after 72 hrs by MTT assay. Type of data set: functional, cell-based. Conditions: Homo sapiens, HEp-2, 72 h. An outline of the steps: as §5
In data set [19] the test system is SK-BR-3. As to the kind of experiment: Antiproliferative activity against human SKBR3 cells after 72 hrs by MTT assay. The format is functional, cell-based. Conditions: Homo sapiens, SK-BR-3, 72 h. An outline of the steps:
as §5

Data set [20] deals with MCF7. As to the kind of experiment: Antiproliferative activity against human MCF7 cells after 72 hrs by MTT assay. Type of data set: functional, cell-based. Conditions: Homo sapiens, MCF7, 72 h. An outline of the steps:
as §5

Data set [21] relates to HeLa. Description: Antiproliferative activity against human HeLa cells after 72 hrs by MTT assay. The format is functional, cell-based. Conditions: Homo sapiens, HeLa, 72 h. An outline of the steps:
as §5

The test system of data set [22] is WI-38. As to the kind of experiment: Cytostatic activity against human WI38 cells at 1 to 10 uM after 72 hrs by MTT assay. Conditions: wi-38, 72 h. Type of data set: ADME, cell-based. An outline of the steps:
as §1

Data set [23] has as its system Nucleic Acid. Description: Binding affinity to calf thymus DNA assessed as appearance of weak positive CD band at compound to DNA ratio of > 0.3 and 350 to 400 nm wavelength by circular dichroism spectroscopy. The format is nucleic-acid assay. To be noted: Bos taurus. An outline of the steps:
as §4

Data set [24] concerns Nucleic Acid. As to the kind of experiment: Binding affinity to calf thymus DNA assessed as fluorescence quenching at compound to DNA ratio of 0.20 by fluorimetric titrations. The format is nucleic-acid assay. To be noted: Bos taurus. An outline of the steps:
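Fluorimetric titration: portions of ct-DNA (sonicated, filtered, concentration as phosphate) added to compound in cacodylate buffer pH 7.0, I = 0.05 mol dm^-3. Emission 350–600 nm, sample absorbance <0.05 at excitation, mostly DNA excess (r < 0.1). Ks and n = [bound compound]/[DNA phosphate] by non-linear least-squares Scatchard fitting.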

In data set [25] the test system is Nucleic Acid. As to the kind of experiment: Binding affinity to calf thymus DNA assessed as hypochromic changes at 360 nm wavelength by UV-Vis spectrophotometric titrations. Type of data set: nucleic-acid assay. To be noted: Bos taurus. The essentials: as §3
Data set [26] deals with Nucleic Acid. Description: Binding affinity to calf thymus DNA assessed as hypochromic changes at 342 nm wavelength by UV-Vis spectrophotometric titrations. Type of data set: nucleic-acid assay. Conditions: Bos taurus. An outline of the steps: as §3
The test system of data set [27] is Nucleic Acid. As to the kind of experiment: Binding affinity to calf thymus DNA assessed as hypochromic changes at 327 nm wavelength by UV-Vis spectrophotometric titrations. The format is nucleic-acid assay. Conditions: Bos taurus. An outline of the steps:
as §3

In data set [28] the test system is Nucleic Acid. Description: Binding affinity to calf thymus DNA assessed as appearance of weak, negative CD band at 325 nm wavelength by circular dichroism spectroscopy. Type of data set: nucleic-acid assay. To be noted: Bos taurus. An outline of the steps:
as §4

With `Nc1ccc2c(ccc3nc4ncccc4n32)c1`, the result in the data set on SW-620 [1], with MIA PaCa-2 [2], in the data set on SK-BR-3 [3], with HEp-2 [4], with MCF7 [5] and with HeLa [6] was Active. Moreover, the ΔTm was determined as 1.3 °C in the data set on Nucleic Acid [7], 0.2 °C with Nucleic Acid [8], 1.4 °C in the data set on Nucleic Acid [9] and 0.7 °C in the data set with Nucleic Acid [10]. The figures for the Activity with Nucleic Acid [11] and in the data set on Nucleic Acid [12] were 26% and 18%, respectively. In addition, the outcome in the data set on Nucleic Acid [13] was inactive. In addition, in the data set on Nucleic Acid [14], the log Ks is 4.6.
Take `C[n+]1cccc2c1nc1ccc3ccccc3n12.[I-]`: the IC50 in the data set with WI-38 [15] is 6.27 µM; in the data set with MIA PaCa-2 [16] it was 8.56 µM; in the data set with SW-620 [17], 14.8 µM; in the data set on HEp-2 [18], 13.2 µM; with SK-BR-3 [19] it was 3.51 µM; in the data set on MCF7 [20] it was 7.56 µM. The IC50 with HeLa [21] was 7.52 µM. The Activity result was “Toxic” with WI-38 [22], 38% with Nucleic Acid [25], 37% in the data set on Nucleic Acid [26] and 28% in the data set with Nucleic Acid [27]. Also, the result in the data set on SW-620 [1], in the data set on MIA PaCa-2 [2], with SK-BR-3 [3], in the data set on HEp-2 [4], with MCF7 [5] and in the data set with HeLa [6] was Active. Moreover, the result in the data set with Nucleic Acid [23] and with Nucleic Acid [28] was Active. Besides, the ΔTm was determined as 6.1 °C with Nucleic Acid [7], 4.25 °C with Nucleic Acid [8], 2.6 °C with Nucleic Acid [9] and 1.6 °C in the data set with Nucleic Acid [10]. Also, in the data set with Nucleic Acid [24], the log Ks worked out at 4.9.

What is called ΔTm is the shift of the melting midpoint relative to a reference. As a reminder, the IC50 is the concentration that gives 50% inhibition. The low end stands for inhibition by little substance, the high end for a need for much substance.

These data come from ChEMBL document CHEMBL1806443, “Novel imidazo[4,5-b]pyridine and triaza-benzo[c]fluorene derivatives: synthesis, antiproliferative activity and DNA binding studies” (Eur J Med Chem, 2011).
